ChEMBL document CHEMBL3352339, “Implications of N-capped urea/thiourea and C-capped 3-(1-piperazinyl)-1,2-benzisothiazole with bridging Gly-Val/Phe-Gly-Val-Pro as therapeutic targets” (Eur J Med Chem, 2014)
In brackets after ≈: the same amount, converted by molar mass. Starred links: 1 amine or outer side, 2 acyl side, 3 side chain; linkers in the order of their positions; H or OH if unused. Residues, ends and D or L forms follow the SMILES beside them. *: point of attachment. Thiocarbamoyl(4-MeOPh) = COc1ccc(NC(=S)*)cc1; NH(4-MeO-phenyl) = COc1ccc(N*)cc1; X1 = c1ccc2c(N3CCN(*)CC3)nsc2c1; CO = O=C([*:1])[*:2]; X6 = Fc1cccc(N*)c1; X3 = COc1ccccc1N*

Experiments:
Fusarium oxysporum [1] = test: Antifungal activity against Fusarium oxysporum at 50 ug/mL incubated for 3 days by agar well diffusion method; assay type: functional; settings: 72 h, read-out: IZ
Outline: (§1)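 Fungal growth inhibition measured by agar well diffusion, with bavistin as the reference. Records the mean inhibition-zone diameter (mm) around each well.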

[2] = Antiglycation activity using bovine serum albumin incubated at 37 degC for 7 days by spectrofluorimetry; assay type: physicochemical
Outline: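 Glycation of bovine serum albumin, with rutin as the reference standard. IC50 values are averages of triplicate runs.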

Urease = Urease (Canavalia ensiformis, UniProt P07374); test: Inhibition of jack bean urease assessed as reduction in ammonia production incubated at 30 degC for 15 mins by indophenol method
Urease, sequence (P07374 whole entry): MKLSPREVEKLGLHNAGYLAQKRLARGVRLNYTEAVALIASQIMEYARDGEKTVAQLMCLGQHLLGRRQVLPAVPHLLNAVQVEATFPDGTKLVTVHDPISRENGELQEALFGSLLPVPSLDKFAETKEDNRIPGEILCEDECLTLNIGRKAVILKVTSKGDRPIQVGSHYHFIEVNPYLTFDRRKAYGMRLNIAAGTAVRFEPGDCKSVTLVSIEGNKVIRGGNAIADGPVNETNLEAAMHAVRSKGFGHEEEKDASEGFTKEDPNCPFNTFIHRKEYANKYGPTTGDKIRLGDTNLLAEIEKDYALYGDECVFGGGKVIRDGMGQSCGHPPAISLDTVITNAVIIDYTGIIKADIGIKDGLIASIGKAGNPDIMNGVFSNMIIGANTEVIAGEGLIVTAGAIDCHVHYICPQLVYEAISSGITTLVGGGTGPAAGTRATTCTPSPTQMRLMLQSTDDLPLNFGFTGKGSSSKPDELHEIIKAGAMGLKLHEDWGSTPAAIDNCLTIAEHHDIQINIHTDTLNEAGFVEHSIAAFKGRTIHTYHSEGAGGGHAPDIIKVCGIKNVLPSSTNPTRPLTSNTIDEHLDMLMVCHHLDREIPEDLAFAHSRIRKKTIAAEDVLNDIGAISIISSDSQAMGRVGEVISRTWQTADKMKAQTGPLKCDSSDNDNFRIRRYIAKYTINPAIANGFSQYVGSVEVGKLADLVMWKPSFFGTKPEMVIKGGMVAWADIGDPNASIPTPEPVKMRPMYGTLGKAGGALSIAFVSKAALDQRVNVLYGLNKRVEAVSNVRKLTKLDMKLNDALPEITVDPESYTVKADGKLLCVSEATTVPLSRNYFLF
Outline: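 Inhibition of jack bean urease, with thiourea as the reference standard. IC50 values are the average of triplicate runs.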

[3] = Inhibition of sheep stomach parietal cells gastric H+/K+-ATPase activity assessed as reduction in inorganic phosphorus production by Fiske Subbarow's method; assay type: tissue-based, Ovis aries; settings: read-out: IC50
Outline: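 Inhibition of purified H+/K+-ATPase, with omeprazole as the reference. IC50 is the mean of triplicate runs.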

Escherichia coli = test: Antibacterial activity against Escherichia coli at 50 ug/mL incubated for 24 hrs by agar well diffusion method; assay type: functional; settings: read-out: IZ
Outline: (§2)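 Agar well diffusion against the bacterial isolate, with streptomycin as the reference drug. Read-out is the average diameter (mm) of the growth-inhibition zone around the well.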

Xanthomonas oryzae = test: Antibacterial activity against Xanthomonas oryzae at 50 ug/mL incubated for 24 hrs by agar well diffusion method; assay type: functional; settings: read-out: IZ
Staphylococcus = test: Antibacterial activity against Coagulase positive Staphylococcus at 50 ug/mL incubated for 24 hrs by agar well diffusion method; assay type: functional; settings: read-out: IZ; outline: as §2
Aspergillus flavus [4] = test: Antifungal activity against Aspergillus flavus at 50 ug/mL incubated for 3 days by agar well diffusion method; assay type: functional; settings: 72 h, read-out: IZ; outline: as §1
Aspergillus niger [5] = test: Antifungal activity against Aspergillus niger at 50 ug/mL incubated for 3 days by agar well diffusion method; assay type: functional; settings: 72 h, read-out: IZ; outline: as §1
Fusarium verticillioides [6] = test: Antifungal activity against Fusarium moniliforme at 50 ug/mL incubated for 3 days by agar well diffusion method; assay type: functional; settings: 72 h, read-out: IZ; outline: as §1
Fusarium verticillioides [7] = test: Antifungal activity against Fusarium moniliforme incubated for 48 to 72 hrs by agar microdilution method; assay type: functional
Outline: (§3)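 MIC by microdilution against the fungal strain, limited to compounds showing significant zones in the diffusion assay. Bavistin was used as the reference.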

Fusarium oxysporum [8] = test: Antifungal activity against Fusarium oxysporum incubated for 48 to 72 hrs by agar microdilution method; assay type: functional; outline: as §3
Aspergillus flavus [9] = test: Antifungal activity against Aspergillus flavus incubated for 48 to 72 hrs by agar microdilution method; assay type: functional; outline: as §3
Aspergillus niger [10] = test: Antifungal activity against Aspergillus niger incubated for 48 to 72 hrs by agar microdilution method; assay type: functional; outline: as §3

Compound `COc1ccc(NC(=O)NCC(=O)N[C@H](C(=O)NCC(=O)N[C@H](C(=O)N2CCC[C@H]2C(=O)N2CCN(c3nsc4ccccc34)CC2)C(C)C)C(C)C)cc1` ({NH(4-MeO-phenyl)-CO}-GVGVP-X1) has a zone of inhibition at 50 µg/mL (Fusarium oxysporum [1]) of 28 mm, an IC50 [2] of 21 µM and an IC50 (Urease) of 21 µM. It also gave an IC50 [3] of 34 µM, a zone of inhibition at 50 µg/mL (Escherichia coli) of 23 mm and a zone of inhibition at 50 µg/mL (Xanthomonas oryzae) of 22 mm. It also gave a zone of inhibition at 50 µg/mL (Staphylococcus) of 22 mm, a zone of inhibition at 50 µg/mL (Aspergillus flavus [4]) of 26 mm and a zone of inhibition at 50 µg/mL (Aspergillus niger [5]) of 24 mm. For the same compound, the zone of inhibition at 50 µg/mL (Fusarium verticillioides [6]) was 24 mm.
For `COc1ccc(NC(=S)NCC(=O)N[C@@H](Cc2ccccc2)C(=O)NCC(=O)N[C@H](C(=O)N2CCC[C@H]2C(=O)N2CCN(c3nsc4ccccc34)CC2)C(C)C)cc1` ({Thiocarbamoyl(4-MeOPh)}-GFGVP-X1), the zone of inhibition at 50 µg/mL (Fusarium oxysporum [1]) was 29 mm, the IC50 [2] was 16 µM and the IC50 (Urease) was 15 µM. It also gave an IC50 [3] of 34 µM, a zone of inhibition at 50 µg/mL (Escherichia coli) of 28 mm and a zone of inhibition at 50 µg/mL (Xanthomonas oryzae) of 26 mm. The zone of inhibition at 50 µg/mL (Staphylococcus) was 28 mm, the zone of inhibition at 50 µg/mL (Aspergillus flavus [4]) was 29 mm and the zone of inhibition at 50 µg/mL (Aspergillus niger [5]) was 30 mm. For the same compound, the zone of inhibition at 50 µg/mL (Fusarium verticillioides [6]) was 31 mm.
Compound `COc1ccc(NC(=S)NCC(=O)N[C@H](C(=O)NCC(=O)N[C@H](C(=O)N2CCC[C@H]2C(=O)N2CCN(c3nsc4ccccc34)CC2)C(C)C)C(C)C)cc1` ({Thiocarbamoyl(4-MeOPh)}-GVGVP-X1) has a zone of inhibition at 50 µg/mL (Fusarium oxysporum [1]) of 26 mm, an IC50 [2] of 18 µM and an IC50 (Urease) of 18 µM. For the same compound, the IC50 [3] was 32 µM, the zone of inhibition at 50 µg/mL (Escherichia coli) was 24 mm and the zone of inhibition at 50 µg/mL (Xanthomonas oryzae) was 25 mm. The zone of inhibition at 50 µg/mL (Staphylococcus) was 24 mm, the zone of inhibition at 50 µg/mL (Aspergillus flavus [4]) was 25 mm and the zone of inhibition at 50 µg/mL (Aspergillus niger [5]) was 24 mm. For the same compound, the zone of inhibition at 50 µg/mL (Fusarium verticillioides [6]) was 26 mm.
In the case of `COc1ccccc1NC(=O)NCC(=O)N[C@@H](Cc1ccccc1)C(=O)NCC(=O)N[C@H](C(=O)N1CCC[C@H]1C(=O)N1CCN(c2nsc3ccccc23)CC1)C(C)C` ({X3-CO}-GFGVP-X1), the zone of inhibition at 50 µg/mL (Fusarium oxysporum [1]) is reported as 23 mm, the IC50 [2] is reported as 22 µM and the IC50 (Urease) is reported as 21 µM. It also gave an IC50 [3] of 54 µM, a zone of inhibition at 50 µg/mL (Escherichia coli) of 23 mm and a zone of inhibition at 50 µg/mL (Xanthomonas oryzae) of 22 mm. It also gave a zone of inhibition at 50 µg/mL (Staphylococcus) of 23 mm, a zone of inhibition at 50 µg/mL (Aspergillus flavus [4]) of 25 mm and a zone of inhibition at 50 µg/mL (Aspergillus niger [5]) of 24 mm. The zone of inhibition at 50 µg/mL (Fusarium verticillioides [6]) was 26 mm.
`COc1ccccc1NC(=O)NCC(=O)N[C@H](C(=O)NCC(=O)N[C@H](C(=O)N1CCC[C@H]1C(=O)N1CCN(c2nsc3ccccc23)CC1)C(C)C)C(C)C` ({X3-CO}-GVGVP-X1) showed a zone of inhibition at 50 µg/mL (Fusarium oxysporum [1]) of 21 mm, an IC50 [2] of 24 µM and an IC50 (Urease) of 22 µM. The IC50 [3] was 46 µM, the zone of inhibition at 50 µg/mL (Escherichia coli) was 19 mm and the zone of inhibition at 50 µg/mL (Xanthomonas oryzae) was 18 mm. The zone of inhibition at 50 µg/mL (Staphylococcus) was 19 mm, the zone of inhibition at 50 µg/mL (Aspergillus flavus [4]) was 21 mm and the zone of inhibition at 50 µg/mL (Aspergillus niger [5]) was 23 mm. For the same compound, the zone of inhibition at 50 µg/mL (Fusarium verticillioides [6]) was 23 mm.
With `CC(C)[C@H](NC(=O)CNC(=O)[C@H](Cc1ccccc1)NC(=O)CNC(=O)Nc1cccc(F)c1)C(=O)N1CCC[C@H]1C(=O)N1CCN(c2nsc3ccccc23)CC1` ({X6-CO}-GFGVP-X1) the zone of inhibition at 50 µg/mL (Fusarium oxysporum [1]) was 29 mm, the IC50 [2] was 50 µM and the IC50 (Urease) was 43 µM. The IC50 [3] was 92 µM, the zone of inhibition at 50 µg/mL (Escherichia coli) was 28 mm and the zone of inhibition at 50 µg/mL (Xanthomonas oryzae) was 26 mm. For the same compound, the zone of inhibition at 50 µg/mL (Staphylococcus) was 29 mm, the zone of inhibition at 50 µg/mL (Aspergillus flavus [4]) was 29 mm and the zone of inhibition at 50 µg/mL (Aspergillus niger [5]) was 30 mm. For the same compound, the zone of inhibition at 50 µg/mL (Fusarium verticillioides [6]) was 31 mm.
`CC(C)[C@H](NC(=O)CNC(=O)Nc1cccc(F)c1)C(=O)NCC(=O)N[C@H](C(=O)N1CCC[C@H]1C(=O)N1CCN(c2nsc3ccccc23)CC1)C(C)C` ({X6-CO}-GVGVP-X1) gave a zone of inhibition at 50 µg/mL (Fusarium oxysporum [1]) of 24 mm, an IC50 [2] of 52 µM and an IC50 (Urease) of 44 µM. It also gave an IC50 [3] of 88 µM, a zone of inhibition at 50 µg/mL (Escherichia coli) of 24 mm and a zone of inhibition at 50 µg/mL (Xanthomonas oryzae) of 22 mm. The zone of inhibition at 50 µg/mL (Staphylococcus) was 23 mm, the zone of inhibition at 50 µg/mL (Aspergillus flavus [4]) was 25 mm and the zone of inhibition at 50 µg/mL (Aspergillus niger [5]) was 27 mm. It also gave a zone of inhibition at 50 µg/mL (Fusarium verticillioides [6]) of 27 mm.
With `COC(=O)Nc1nc2ccccc2[nH]1` [CARBENDAZIM] the MIC (Fusarium verticillioides [7]) was 20 mg/L (≈ 105 µM), the zone of inhibition at 50 µg/mL (Fusarium oxysporum [1]) was 13 mm and the MIC (Fusarium oxysporum [8]) was 24 mg/L (≈ 126 µM). The zone of inhibition at 50 µg/mL (Aspergillus flavus [4]) was 13 mm, the MIC (Aspergillus flavus [9]) was 24 mg/L (≈ 126 µM) and the zone of inhibition at 50 µg/mL (Aspergillus niger [5]) was 14 mm. The MIC (Aspergillus niger [10]) was 22 mg/L (≈ 115 µM) and the zone of inhibition at 50 µg/mL (Fusarium verticillioides [6]) was 15 mm.
Work on `C[C@@H]1O[C@@H](OC[C@H]2O[C@@H](Oc3c(-c4ccc(O)c(O)c4)oc4cc(O)cc(O)c4c3=O)[C@H](O)[C@@H](O)[C@@H]2O)[C@H](O)[C@H](O)[C@H]1O` [RUTIN] yielded an IC50 [2] of 41.9 µM.
